Assay results reported in ChEMBL document CHEMBL1781959, “Synthesis and in vitro antitumor activity of substituted quinazoline and quinoxaline derivatives: search for anticancer agent” (Eur J Med Chem, 2011).

How the values were obtained:
LOX IMVI = test: Growth inhibition of human LOXIMVI cells after 48 hrs by SRB assay; assay type: functional
Procedure, shortened: (§1)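 NCI 60-panel five-dose assay at 0.01, 0.1, 1, 10 and 100 μM. Cells in RPMI 1640 with 5% FBS and 2 mM L-glutamine, preincubated 24 h, with time-zero plates TCA-fixed. Drug exposure 48 h at 37 °C. Read by SRB staining at 515 nm. GI50 is the concentration where [(Ti−Tz)/(C−Tz)]×100 = 50, taken from log concentration versus % growth curves.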

NCI-H522 [1] = test: Cytotoxicity against human NCI-H522 cells after 48 hrs by SRB assay; assay type: cell-based; settings: nci-h522, 48 h
Procedure, shortened: (§2)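 NCI-60 five-dose screen in RPMI 1640 with 5% FBS and 2 mM L-glutamine; 5000–40,000 cells/well, 24 h pre-incubation. DMSO stocks diluted to 0.01, 0.1, 1, 10 and 100 μM final; 48 h at 37 °C, 5% CO2. Fixed with TCA (10% final adherent, 16% suspension), stained with 0.4% SRB, A515. GI50, TGI and LC50 taken from time-zero, control and test absorbances.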

UACC-257 = test: Cytotoxicity against human UACC257 cells after 48 hrs by SRB assay; assay type: cell-based; settings: uacc-257, 48 h
Procedure, shortened: (§3)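 NCI-60 five-dose screen. Cells grown in RPMI 1640 with 5% FBS and 2 mM L-glutamine and pre-incubated 24 h; a time-zero plate is TCA-fixed. Drug added at 0.01, 0.1, 1, 10 and 100 µM (DMSO stock) for 48 h at 37 °C, 5% CO2. Fixed with cold TCA (10% final for adherent, 16% for suspension cells), stained with 0.4% SRB, A515. GI50, TGI and LC50 taken from dose-response curves.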

MDA-MB-468 = test: Growth inhibition of human MDA-MB-468 cells after 48 hrs by SRB assay; assay type: functional; settings: MDA-MB-468, 48 h; procedure, shortened: as §1
SF-539 = test: Growth inhibition of human SF539 cells after 48 hrs by SRB assay; assay type: functional; settings: SF-539, 48 h
Procedure, shortened: (§4)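 NCI-60 panel cells grown in RPMI 1640 with 5% FBS and 2 mM L-glutamine, then seeded at 5000–40,000 cells/well by doubling time and preincubated for 24 h. Compound in DMSO was tested either at 10^-5 M alone or at 0.01–100 μM in five doses, for 48 h at 37 °C. Cells were fixed with cold TCA (10% final), stained with SRB, and read at 515 nm. GI50 was taken from % growth relative to time-zero and control wells.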

A498 = test: Cytotoxicity against human A498 cells after 48 hrs by SRB assay; assay type: cell-based; settings: a498, 48 h; procedure, shortened: as §2
SF-295 = test: Cytotoxicity against human SF295 cells after 48 hrs by SRB assay; assay type: cell-based; settings: sf-295, 48 h; procedure, shortened: as §2
MCF7 = test: Growth inhibition of human MCF7 cells after 48 hrs by SRB assay; assay type: functional; settings: MCF7, 48 h; procedure, shortened: as §1
NCI-H226 = test: Growth inhibition of human NCI-H226 cells after 48 hrs by SRB assay; assay type: functional; settings: NCI-H226, 48 h; procedure, shortened: as §1
NCI-H522 [2] = test: Growth inhibition of human NCI-H522 cells after 48 hrs by SRB assay; assay type: functional; settings: NCI-H522, 48 h; procedure, shortened: as §1
[3] = Growth inhibition of human […] cells after 48 hrs by SRB assay; assay type: functional; procedure, shortened: as §1
TK-10 [4] = test: Cytotoxicity against human TK10 cells after 48 hrs by SRB assay; assay type: cell-based; settings: tk-10, 48 h; procedure, shortened: as §3
HT-29 = test: Cytotoxicity against human HT-29 cells after 48 hrs by SRB assay; assay type: cell-based; settings: ht-29, 48 h; procedure, shortened: as §2
RXF 393 = test: Cytotoxicity against human RXF393 cells after 48 hrs by SRB assay; assay type: cell-based; settings: rxf 393, 48 h; procedure, shortened: as §2
A549 = test: Cytotoxicity against human A549 cells after 48 hrs by SRB assay; assay type: cell-based; settings: a549, 48 h; procedure, shortened: as §2
DU-145 = test: Growth inhibition of human DU145 cells after 48 hrs by SRB assay; assay type: functional; settings: DU-145, 48 h; procedure, shortened: as §1
IGROV-1 = test: Cytotoxicity against human IGROV1 cells after 48 hrs by SRB assay; assay type: cell-based; settings: igrov-1, 48 h; procedure, shortened: as §2
HCT-15 = test: Growth inhibition of human HCT15 cells after 48 hrs by SRB assay; assay type: functional; settings: HCT-15, 48 h; procedure, shortened: as §1
OVCAR-8 = test: Cytotoxicity against human OVCAR8 cells after 48 hrs by SRB assay; assay type: cell-based; settings: ovcar-8, 48 h; procedure, shortened: as §2
CAKI-1 = test: Growth inhibition of human Caki1 cells after 48 hrs by SRB assay; assay type: functional; settings: CAKI-1, 48 h; procedure, shortened: as §1
SNB-19 [5] = test: Growth inhibition of human SNB19 cells after 48 hrs by SRB assay; assay type: functional; settings: SNB-19, 48 h; procedure, shortened: as §4
TK-10 [6] = test: Growth inhibition of human TK10 cells after 48 hrs by SRB assay; assay type: functional; settings: TK-10, 48 h; procedure, shortened: as §4
OVCAR-3 = test: Growth inhibition of human OVCAR3 cells after 48 hrs by SRB assay; assay type: functional; settings: OVCAR-3, 48 h; procedure, shortened: as §1
SR = test: Growth inhibition of human SR cells after 48 hrs by SRB assay; assay type: functional
Procedure, shortened: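 Leukemia suspension line in the NCI-60 screen, grown in RPMI 1640 with 5% FBS and 2 mM L-glutamine and preincubated for 24 h. Exposure was either a single 10^-5 M dose or five doses from 0.01 to 100 μM, for 48 h at 37 °C. Settled cells were fixed with 80% TCA (16% final), stained with SRB, and read at 515 nm. GI50 was derived from % growth against time-zero and untreated controls.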

COLO 205 = test: Cytotoxicity against human COLO205 cells after 48 hrs by SRB assay; assay type: cell-based; settings: colo 205, 48 h; procedure, shortened: as §2
SNB-19 [7] = test: Cytotoxicity against human SNB19 cells after 48 hrs by SRB assay; assay type: cell-based; settings: snb-19, 48 h; procedure, shortened: as §3
HOP-62 = test: Growth inhibition of human HOP62 cells after 48 hrs by SRB assay; assay type: functional; settings: HOP-62, 48 h; procedure, shortened: as §1
SNB-75 = test: Cytotoxicity against human SNB75 cells after 48 hrs by SRB assay; assay type: cell-based; settings: snb-75, 48 h; procedure, shortened: as §3
BT-549 = test: Cytotoxicity against human BT549 cells after 48 hrs by SRB assay; assay type: cell-based; settings: bt-549, 48 h; procedure, shortened: as §2
NCI-H23 = test: Growth inhibition of human NCI-H23 cells after 48 hrs by SRB assay; assay type: functional; settings: NCI-H23, 48 h; procedure, shortened: as §1
CCRF-CEM = test: Growth inhibition of human CCRF-CEM cells after 48 hrs by SRB assay; assay type: functional; procedure, shortened: as §1

Q: With `O=c1c2ccccc2nc(-c2ccco2)n1/N=C/c1ccccc1Cl` as the molecule, how does the GI50 (LOX IMVI) read?
A: The GI50 was 4.54 µM.

Q: What about the TGI (LOX IMVI) of the same molecule?
A: Its TGI is > 100 µM.

Q: And the LC50 (NCI-H522 [1])?
A: The LC50 was 82.9 µM.

Q: What about the LC50 (UACC-257) of the same molecule?
A: The LC50 was > 100 µM.

Q: What about the GI50 (MDA-MB-468) of the same molecule?
A: The GI50 was 9.96 µM.

Q: What about the TGI (MDA-MB-468) of the same molecule?
A: Its TGI is > 100 µM.

Q: What about the GI50 (SF-539) of the same molecule?
A: Its GI50 is 3.28 µM.

Q: What about the TGI (SF-539) of the same molecule?
A: The TGI was 21.2 µM.

Q: What about the LC50 (A498) of the same molecule?
A: Its LC50 is > 100 µM.

Q: What about the LC50 (SF-295) of the same molecule?
A: The LC50 was > 100 µM.

Q: And the GI50 (MCF7)?
A: Its GI50 is 5.29 µM.

Q: What about the TGI (MCF7) of the same molecule?
A: Its TGI is > 100 µM.

Q: What about the GI50 (NCI-H226) of the same molecule?
A: Its GI50 is 4.12 µM.

Q: And the TGI (NCI-H226)?
A: Its TGI is > 100 µM.

Q: And the GI50 (NCI-H522 [2])?
A: The GI50 was 2.14 µM.

Q: And the TGI (NCI-H522 [2])?
A: Its TGI is 6.45 µM.

Q: And the GI50 [3]?
A: The GI50 was > 100 µM.

Q: What about the TGI [3] of the same molecule?
A: Its TGI is > 100 µM.

Q: What about the LC50 (TK-10 [4]) of the same molecule?
A: The LC50 was > 100 µM.

Q: What about the LC50 (HT-29) of the same molecule?
A: Its LC50 is > 100 µM.

Q: What about the LC50 (RXF 393) of the same molecule?
A: Its LC50 is > 100 µM.

Q: What about the LC50 (A549) of the same molecule?
A: Its LC50 is > 100 µM.

Q: What about the GI50 (DU-145) of the same molecule?
A: Its GI50 is 4.38 µM.

Q: And the TGI (DU-145)?
A: The TGI was > 100 µM.

Q: What about the LC50 (IGROV-1) of the same molecule?
A: Its LC50 is > 100 µM.

Q: And the GI50 (HCT-15)?
A: Its GI50 is 5.73 µM.

Q: And the TGI (HCT-15)?
A: Its TGI is > 100 µM.

Q: And the LC50 (OVCAR-8)?
A: Its LC50 is > 100 µM.

Q: And the GI50 (CAKI-1)?
A: The GI50 was 7.99 µM.

Q: And the TGI (CAKI-1)?
A: The TGI was 34.8 µM.

Q: What about the GI50 (SNB-19 [5]) of the same molecule?
A: The GI50 was 6.34 µM.

Q: And the TGI (SNB-19 [5])?
A: Its TGI is 12.8 µM.

Q: What about the GI50 (TK-10 [6]) of the same molecule?
A: The GI50 was 7.84 µM.

Q: What about the TGI (TK-10 [6]) of the same molecule?
A: Its TGI is > 100 µM.

Q: What about the GI50 (OVCAR-3) of the same molecule?
A: The GI50 was 4.12 µM.

Q: What about the TGI (OVCAR-3) of the same molecule?
A: Its TGI is 6.87 µM.

Q: What about the GI50 (SR) of the same molecule?
A: Its GI50 is > 100 µM.

Q: And the TGI (SR)?
A: Its TGI is > 100 µM.

Q: And the LC50 (COLO 205)?
A: The LC50 was > 100 µM.

Q: And the LC50 (SNB-19 [7])?
A: Its LC50 is > 100 µM.

Q: What about the GI50 (HOP-62) of the same molecule?
A: Its GI50 is 3.56 µM.

Q: What about the TGI (HOP-62) of the same molecule?
A: Its TGI is 13.7 µM.

Q: And the LC50 (SNB-75)?
A: The LC50 was > 100 µM.

Q: And the LC50 (BT-549)?
A: Its LC50 is 72.4 µM.

Q: What about the GI50 (NCI-H23) of the same molecule?
A: Its GI50 is 7.87 µM.

Q: What about the TGI (NCI-H23) of the same molecule?
A: The TGI was > 100 µM.

Q: What about the GI50 (CCRF-CEM) of the same molecule?
A: The GI50 was 11.8 µM.

Q: And the TGI (CCRF-CEM)?
A: The TGI was > 100 µM.
